These results are taken from ChEMBL document CHEMBL1157821, “In vitro photodynamic therapy and quantitative structure-activity relationship studies with stable synthetic near-infrared-absorbing bacteriochlorin photosensitizers” (J Med Chem, 2010).

The nature of data set [1]: Octanol-water partition coefficient, log P by stir-flask method. It is filed as physicochemical. The gist of the method: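 About 2 mL octanol and 2 mL water were pre-stirred 3 h at room temperature. Under 0.5 mg bacteriochlorin was added and stirred 24 h at 100–200 rpm, then the phases settled for 30 min. An aliquot of each phase was diluted in DMSO and the Qy(0,0) absorbance ratio (octanol/water) was taken. A phase with no detectable compound was set at A=0.001 as a bound.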

Data set [2] concerns HeLa. Briefly: Cellular uptake in human HeLa cells measured per mg of protein at 20.5 uM after 24 hrs by fluorescence measurements. The data set is classed as ADME, cell-based. The gist of the method: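 HeLa in RPMI with 10% heat-inactivated FBS, 5000 cells/well, grown 24 h, then given bacteriochlorin in complete medium (DMSO ≤0.2%) for 24 h. Cells were rinsed with warm PBS and lysed in SOLVABLE, 37 °C, 2 h. Fluorescence was read at ex 402/em 730 nm against per-compound calibration curves and normalized to BCA protein, giving nmol per mg protein. Three repeats.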

In data set [3] the test system is HeLa. Kind of data set: Photocytotoxicity against human HeLa cells after 24 hrs by MTT assay in presence of 10 J/cm2 laser. The conditions noted are these: light or radiation study, read-out: LD50 (the source's name). The data set is classed as functional. The gist of the method:
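HeLa cells (5000/well) grown 24 h, then incubated 24 h with bacteriochlorin at 0.001–10 μM in complete RPMI with 10% serum (DMSO ≤0.2%). Medium replaced, then 10 J/cm2 of 732 nm laser light given (780 nm LED, 50 mW/cm2, for one compound). MTT (4 h, 562 nm) 24 h later. Survival is relative to untreated controls. LD50 in nM. Experiments done in triplicate.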
For orientation: Tetrazolium assays rely on reduction of a dye to a coloured formazan, in cell work by metabolically active cells.

The subject of data set [4] is HeLa. Kind of data set: Cellular uptake in human HeLa cells assessed as localization to lysosomes at 1 uM after 24 hrs by confocal fluorescence microscopy. The data set is classed as ADME, cell-based. The essentials:
(§1)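 HeLa plated in 35 mm dishes, attached overnight, then given 1 μM bacteriochlorin in complete medium for 24 h. After a PBS wash, cells got 5 μg/mL LysoTracker green DND-26, MitoTracker green FM or ER-Tracker green for 30 min at 37 °C, then were washed again. Confocal imaging used 488 nm excitation, 515 ± 10 nm (tracker) or >580 nm (bacteriochlorin) emission, and a 63× water objective.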

Data set [5] concerns HeLa. Briefly: Cellular uptake in human HeLa cells assessed as localization to endoplasmic reticulum at 1 uM after 24 hrs by confocal fluorescence microscopy. The data set is classed as ADME, cell-based. The gist of the method:
as §1

Data set [6] concerns HeLa. Briefly: Cellular uptake in human HeLa cells assessed as localization to mitochondria at 1 uM after 24 hrs by confocal fluorescence microscopy. The data set is classed as ADME, cell-based. The essentials:
as §1

Molecules are shown by their SMILES. Some results are limits rather than exact numbers.

As to `CC1(C)Cc2cc3[nH]c(cc4nc(cc5[nH]c(cc1n2)cc5C(=O)O)CC4(C)C)cc3C(=O)O`, the lipophilicity (logP) – broadly, the decadic logarithm of the partition coefficient of the neutral form, usually between octanol and water – in data set [1] (read-out: logP) amounted to 1.4. Further, the Drug uptake in the data set with HeLa [2] turned out to be 0.72 nmol/mg. The CC50 in the data set with HeLa [3] is 4000 nM.

As for `CC1(C)Cc2cc3[nH]c(cc4nc(cc5[nH]c(cc1n2)cc5C(=O)NCCN)CC4(C)C)cc3C(=O)NCCN`, the logP in data set [1] (read-out: logP) was -0.5. Further, the Drug uptake was 7.7 nmol/mg with HeLa [2] and “Active” in the data set with HeLa [4]. The CC50 in the data set on HeLa [3] came to 3000 nM.

For `CC1(C)Cc2cc3[nH]c(cc4nc(cc5[nH]c(cc1n2)cc5CN(CCO)CCO)CC4(C)C)cc3CN(CCO)CCO`, the logP in data set [1] (read-out: logP) was found to be 2.3. Besides, the results for the Drug uptake in the data set with HeLa [2], in the data set on HeLa [5] and with HeLa [4] were 8.2 nmol/mg, “Active” and “Active”, respectively. Besides, the CC50 in the data set on HeLa [3] was 100 nM.

On to `COCCOCCOCCOCCNCc1cc(CNCCOCCOCCOCCOC)cc(-c2c3nc(cc4[nH]c(cc4-c4ccc(C)cc4)c(OC)c4nc(cc5[nH]c2cc5-c2ccc(C)cc2)C(C)(C)C4)C(C)(C)C3)c1`, for which, in data set [1] (read-out: logP), the log partition coefficient (logP) was ≥ 2.2. In the data set on HeLa [2], this compound registered a Drug uptake of 3.9 nmol/mg. For the same compound, in the data set on HeLa [3], the CC50 is 500 nM.

Regarding `COCCC(CCOC)c1cc2cc3nc(cc4[nH]c(cc5nc(cc1[nH]2)CC5(C)C)cc4C(CCOC)CCOC)CC3(C)C`, the logP in data set [1] (read-out: logP) was ≥ 2.5. Moreover, the Drug uptake in the data set on HeLa [2] was 11.7 nmol/mg.

As to `CC1(C)Cc2cc3[nH]c(cc4nc(cc5[nH]c(cc1n2)cc5-c1cc(OCCO)cc(OCCO)c1)CC4(C)C)cc3-c1cc(OCCO)cc(OCCO)c1`, in data set [1] (read-out: logP), the lipophilicity (logP) was ≥ 2.2. In addition, in the data set with HeLa [2], the Drug uptake came out at 10.4 nmol/mg. The CC50 in the data set with HeLa [3] is 15 nM.

Consider `CC1(C)Cc2cc3[nH]c(cc4nc(cc5[nH]c(cc1n2)cc5-c1cc(O)cc(O)c1)CC4(C)C)cc3-c1cc(O)cc(O)c1`, for which the logP in data set [1] (read-out: logP) is ≥ 2.5. Also, the values for the Drug uptake in the data set with HeLa [2], with HeLa [6] and with HeLa [5] were 13.5 nmol/mg, “Active” and “Active”, respectively. The CC50 in the data set with HeLa [3] is 80 nM.

For the compound `CC1(C)Cc2cc3[nH]c(cc4nc(cc5[nH]c(cc1n2)cc5C#CC[N+](C)(C)C)CC4(C)C)cc3C#CC[N+](C)(C)C.[Cl-].[Cl-]`, the lipophilicity (logP) in data set [1] (read-out: logP) turned out to be 0.9. In the data set on HeLa [2], the Drug uptake came out at 8.2 nmol/mg. Besides, in the data set on HeLa [3], the CC50 came out at 2000 nM.

Consider `CC1(C)Cc2cc3[nH]c(cc4nc(cc5[nH]c(cc1n2)cc5C(=O)N(CCN)CCN)CC4(C)C)cc3C(=O)N(CCN)CCN`, for which the log partition coefficient (logP) in data set [1] (read-out: logP) was -1.4. Besides, the Drug uptake in the data set on HeLa [2] was 1.8 nmol/mg. Also, in the data set with HeLa [3], the CC50 was 800 nM.

In the case of `CC1(C)Cc2cc3[nH]c(cc4nc(cc5[nH]c(cc1n2)cc5C(=O)N1CC[N+](C)(C)CC1)CC4(C)C)cc3C(=O)N1CC[N+](C)(C)CC1.[Cl-].[Cl-]`, the logP in data set [1] is reported as -1. For the same compound, the Drug uptake with HeLa [2] was found to be 1.8 nmol/mg. The CC50 in the data set with HeLa [3] was 800 nM.

For the compound `CC1(C)Cc2cc3[nH]c(cc4nc(cc5[nH]c(cc1n2)cc5C(=O)/C=C/c1cc(O)cc(O)c1)CC4(C)C)cc3C(=O)/C=C/c1cc(O)cc(O)c1`, the logP in data set [1] (read-out: logP) is ≥ 1.8. Moreover, the Drug uptake with HeLa [2] was 1.8 nmol/mg. The CC50 with HeLa [3] was 200 nM.

On to `COCCN(CCOC)C(=O)c1cc2cc3nc(cc4[nH]c(cc5nc(cc1[nH]2)CC5(C)C)cc4C(=O)N(CCOC)CCOC)CC3(C)C`, for which the log partition coefficient (logP) in data set [1] (read-out: logP) is ≥ 1.9. The compound also gave a Drug uptake in the data set with HeLa [2] of 15 nmol/mg. Moreover, the CC50 in the data set on HeLa [3] was 60 nM.
